Results from ChEMBL document CHEMBL2417529, “An expedient, ionic liquid mediated multi-component synthesis of novel piperidone grafted cholinesterase enzymes inhibitors and their molecular modeling study” (Eur J Med Chem, 2013).

Experiments:
[1] = Selectivity ratio of IC50 for electric eel AChE to IC50 for horse serum BChE
Procedure, shortened: (§1)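 Ratio of IC50s from Ellman microplate assays in 0.1 M sodium phosphate pH 8 with 1% final DMSO. AChE (Electrophorus electricus) used acetylthiocholine iodide; BChE (equine serum) used S-butyrylthiocholine chloride, each 14 mM stock. Enzyme and sample preincubated 15 min at 25 °C, then DTNB and substrate added. A412 read at 30 min in triplicate; IC50 from five concentrations.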

[2] = Selectivity ratio of IC50 for horse serum BChE to IC50 for electric eel AChE; procedure, shortened: as §1
Cholinesterase = Cholinesterase (Equus caballus, UniProt P81908); assay: Inhibition of horse serum BChE using S-butyrylthiocholine chloride as substrate preincubated for 15 mins followed by substrate addition measured after 30 mins by Ellman's microplate assay
Procedure, shortened: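 Equine serum BChE preincubated with test samples in 0.1 M sodium phosphate buffer pH 8 for 15 min at 25 °C. DTNB added, then S-butyrylthiocholine chloride (14 mM stock). Colored product read at 412 nm 30 min after reaction start. Final DMSO 1%; triplicates; blank-corrected absorbance; % inhibition versus control; IC50 from five concentrations.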

Acetylcholinesterase = Acetylcholinesterase (Electrophorus electricus, UniProt O42275); assay: Inhibition of electric eel AChE using acetylthiocholine iodide as substrate preincubated for 15 mins followed by substrate addition measured after 30 mins by Ellman's microplate assay
Sequence of Acetylcholinesterase (O42275 whole entry): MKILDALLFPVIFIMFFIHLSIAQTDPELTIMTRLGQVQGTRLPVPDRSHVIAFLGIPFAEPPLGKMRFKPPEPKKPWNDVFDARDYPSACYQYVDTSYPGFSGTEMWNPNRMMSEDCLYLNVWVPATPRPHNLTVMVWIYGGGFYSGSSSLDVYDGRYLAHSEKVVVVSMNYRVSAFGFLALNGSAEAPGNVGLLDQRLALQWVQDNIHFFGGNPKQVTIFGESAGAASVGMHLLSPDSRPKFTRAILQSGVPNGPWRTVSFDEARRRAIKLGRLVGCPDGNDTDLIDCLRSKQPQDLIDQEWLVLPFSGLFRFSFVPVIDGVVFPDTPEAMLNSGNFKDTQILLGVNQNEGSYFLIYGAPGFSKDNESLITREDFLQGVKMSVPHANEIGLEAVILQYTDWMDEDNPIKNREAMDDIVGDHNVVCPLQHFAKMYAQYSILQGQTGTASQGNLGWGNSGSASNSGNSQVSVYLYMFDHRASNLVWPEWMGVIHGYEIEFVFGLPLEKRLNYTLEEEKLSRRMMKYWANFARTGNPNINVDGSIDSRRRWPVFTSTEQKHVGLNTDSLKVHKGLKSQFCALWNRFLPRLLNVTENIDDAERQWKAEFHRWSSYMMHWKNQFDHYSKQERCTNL

Sequence of Cholinesterase (P81908 whole entry): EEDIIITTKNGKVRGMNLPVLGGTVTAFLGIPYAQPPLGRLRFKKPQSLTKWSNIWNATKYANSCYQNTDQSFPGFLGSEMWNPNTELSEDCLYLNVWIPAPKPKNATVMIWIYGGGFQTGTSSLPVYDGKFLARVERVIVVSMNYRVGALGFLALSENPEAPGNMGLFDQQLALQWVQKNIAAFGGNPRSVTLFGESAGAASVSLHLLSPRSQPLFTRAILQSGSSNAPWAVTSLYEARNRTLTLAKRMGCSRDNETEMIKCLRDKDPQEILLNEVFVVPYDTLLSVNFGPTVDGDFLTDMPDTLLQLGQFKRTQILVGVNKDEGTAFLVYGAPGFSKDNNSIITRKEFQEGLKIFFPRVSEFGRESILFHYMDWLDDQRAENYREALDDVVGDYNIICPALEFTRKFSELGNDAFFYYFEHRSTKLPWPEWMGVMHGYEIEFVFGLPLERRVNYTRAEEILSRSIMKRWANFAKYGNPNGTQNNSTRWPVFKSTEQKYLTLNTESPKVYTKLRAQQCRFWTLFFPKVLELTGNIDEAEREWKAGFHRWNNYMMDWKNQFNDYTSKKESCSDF

## S=C1NC2=C(CN(CCN3CCOCC3)C/C2=C\c2ccccc2)C(c2ccccc2)N1 (stereo unspecified)
[1]
  Ratio IC50: 1.39
[2]
  Ratio IC50: 0.72
Cholinesterase
  IC50: 3.23 µM
Acetylcholinesterase
  IC50: 4.49 µM

## CCN1CC2=C(NC(=S)NC2c2ccccc2C)/C(=C/c2ccccc2C)C1 (stereo unspecified)
[1]
  Ratio IC50: 1.57
[2]
  Ratio IC50: 0.64
Cholinesterase
  IC50: 3.93 µM
Acetylcholinesterase
  IC50: 6.17 µM

## CCN1CC2=C(NC(=S)NC2c2cccc([N+](=O)[O-])c2)/C(=C/c2cccc([N+](=O)[O-])c2)C1 (stereo unspecified)
[1]
  Ratio IC50: 1.54
[2]
  Ratio IC50: 0.65
Cholinesterase
  IC50: 5.11 µM
Acetylcholinesterase
  IC50: 7.88 µM

## CCN1CC2=C(NC(=S)NC2c2ccc(F)cc2)/C(=C/c2ccc(F)cc2)C1 (stereo unspecified)
[1]
  Ratio IC50: 0.36
[2]
  Ratio IC50: 2.76
Cholinesterase
  IC50: 5.98 µM
Acetylcholinesterase
  IC50: 2.07 µM

## CCN1CC2=C(NC(=S)NC2c2ccccc2)/C(=C/c2ccccc2)C1 (stereo unspecified)
[1]
  Ratio IC50: 0.22
[2]
  Ratio IC50: 4.56
Cholinesterase
  IC50: 4.2 µM
Acetylcholinesterase
  IC50: 0.92 µM

## S=C1NC2=C(CN(CCN3CCOCC3)C/C2=C\c2ccccc2Cl)C(c2ccccc2Cl)N1 (stereo unspecified)
[1]
  Ratio IC50: 2.77
[2]
  Ratio IC50: 0.36
Cholinesterase
  IC50: 2.44 µM
Acetylcholinesterase
  IC50: 6.75 µM

## Fc1ccccc1/C=C1\CN(CCN2CCOCC2)CC2=C1NC(=S)NC2c1ccccc1F (stereo unspecified)
[1]
  Ratio IC50: 3.14
[2]
  Ratio IC50: 0.32
Cholinesterase
  IC50: 2.97 µM
Acetylcholinesterase
  IC50: 9.32 µM

## S=C1NC2=C(CN(CCN3CCOCC3)C/C2=C\c2ccc(Cl)cc2Cl)C(c2ccc(Cl)cc2Cl)N1 (stereo unspecified)
[1]
  Ratio IC50: 1.47
[2]
  Ratio IC50: 0.68
Cholinesterase
  IC50: 5.87 µM
Acetylcholinesterase
  IC50: 8.67 µM

## CCN1CC2=C(NC(=S)NC2c2ccc(Cl)cc2)/C(=C/c2ccc(Cl)cc2)C1 (stereo unspecified)
[1]
  Ratio IC50: 0.22
[2]
  Ratio IC50: 4.56
Cholinesterase
  IC50: 5.88 µM
Acetylcholinesterase
  IC50: 1.29 µM

## CCN1CC2=C(NC(=S)NC2c2ccc(C)cc2)/C(=C/c2ccc(C)cc2)C1 (stereo unspecified)
[1]
  Ratio IC50: 1.06
[2]
  Ratio IC50: 0.94
Cholinesterase
  IC50: 4.73 µM
Acetylcholinesterase
  IC50: 5.02 µM

## Cc1ccccc1/C=C1\CN(CCN2CCOCC2)CC2=C1NC(=S)NC2c1ccccc1C (stereo unspecified)
[1]
  Ratio IC50: 4.31
[2]
  Ratio IC50: 0.23
Cholinesterase
  IC50: 1.89 µM
Acetylcholinesterase
  IC50: 8.15 µM

## S=C1NC2=C(CN(CCN3CCOCC3)C/C2=C\c2ccc(Cl)cc2)C(c2ccc(Cl)cc2)N1 (stereo unspecified)
[1]
  Ratio IC50: 1.28
[2]
  Ratio IC50: 0.78
Cholinesterase
  IC50: 4.28 µM
Acetylcholinesterase
  IC50: 5.49 µM

## CCN1CC2=C(NC(=S)NC2c2ccc(Cl)cc2Cl)/C(=C/c2ccc(Cl)cc2Cl)C1 (stereo unspecified)
[1]
  Ratio IC50: 2.42
[2]
  Ratio IC50: 0.41
Cholinesterase
  IC50: 3.61 µM
Acetylcholinesterase
  IC50: 8.75 µM

## COc1ccccc1/C=C1\CN(CCN2CCOCC2)CC2=C1NC(=S)NC2c1ccccc1OC (stereo unspecified)
[1]
  Ratio IC50: 1.42
[2]
  Ratio IC50: 0.71
Cholinesterase
  IC50: 5.93 µM
Acetylcholinesterase
  IC50: 8.39 µM

## CCN1CC2=C(NC(=S)NC2c2ccccc2F)/C(=C/c2ccccc2F)C1 (stereo unspecified)
[1]
  Ratio IC50: 1.24
[2]
  Ratio IC50: 0.81
Cholinesterase
  IC50: 4.48 µM
Acetylcholinesterase
  IC50: 5.54 µM

## Cc1ccc(/C=C2\CN(CCN3CCOCC3)CC3=C2NC(=S)NC3c2ccc(C)cc2)cc1 (stereo unspecified)
[1]
  Ratio IC50: 2
[2]
  Ratio IC50: 0.5
Cholinesterase
  IC50: 3.58 µM
Acetylcholinesterase
  IC50: 7.16 µM

## CCN1CC2=C(NC(=S)NC2c2ccccc2Cl)/C(=C/c2ccccc2Cl)C1 (stereo unspecified)
[1]
  Ratio IC50: 2.3
[2]
  Ratio IC50: 0.43
Cholinesterase
  IC50: 3.57 µM
Acetylcholinesterase
  IC50: 8.22 µM

## Fc1ccc(/C=C2\CN(CCN3CCOCC3)CC3=C2NC(=S)NC3c2ccc(F)cc2)cc1 (stereo unspecified)
[1]
  Ratio IC50: 1.97
[2]
  Ratio IC50: 0.51
Cholinesterase
  IC50: 3.41 µM
Acetylcholinesterase
  IC50: 6.72 µM

## CCN1CC2=C(NC(=S)NC2c2ccccc2OC)/C(=C/c2ccccc2OC)C1 (stereo unspecified)
[1]
  Ratio IC50: 0.61
[2]
  Ratio IC50: 1.65
Cholinesterase
  IC50: 8.13 µM
Acetylcholinesterase
  IC50: 4.92 µM
